In PubChem BioAssay:
The source made the active and inactive calls.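 Rule for the calls, unless noted: active = viability at or under a set limit in both replicates, limit being median viability minus 3 SD (cut at about 48% in these data, passing the limit was not always enough); inconclusive = at or under the limit in just one replicate; inactive = at or above the limit in both replicates.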 Peptide text beside a SMILES is read from it. * marks the point of attachment. Boc = CC(C)(C)OC(=O)*

Tests used:
[1] = HUVEC growth inhibition – cell-based, human, primary screen (AID 575;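 active = viability at or below 30% in both replicate assays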;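 note: 100% = median of untreated cell wells with 0.1% DMSO on each plate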); settings: HUVEC proliferation, CellTiter-Glo luminescence, 72 h; at 10 µM; stronger effect = lower value
Outline: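 Timing: 72 h treatment at 37 °C; material: HUVEC primary cells; technique: CellTiter-Glo luminescence measuring cellular ATP; controls: vehicle and MePR control wells; measure: percent of median DMSO-control luminescence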

[2] = growth inhibitors of H69AR lung tumor, primary screen, human, duplicate replicates (AID 580); settings: H69AR lung tumor cells viability, ATP luminescence, 72 h; at 10 µM; stronger effect = lower value;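 note: 100% = mean luminescence of untreated wells and 0% = no signal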
[3] = reversal of MRP1-mediated doxorubicin resistance, pilot screen, H69AR cells, doxorubicin co-treatment (AID 601;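 active = viability loss from added drug above about 55%, and viability with drug at most 40%, in both replicates, limit read from the data, passing the limit was not always enough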); settings: CellTiter-Glo, 72 h, at 10 µM; for differential viability (reversal): stronger effect = higher value
[4] = 384-well plate pilot, post-Golgi transport modulator project, inhibition of yeast transport mutant growth (AID 636; in the data active = inhibition above about 31%); settings: absorbance 615 nm, about 18 h, stronger effect = higher value
[5] = growth suppression of yeast trafficking mutant, preliminary HTS, modulators of trafficking downstream of Golgi apparatus project, 1536-format plate, OD 615 nm (AID 637; in the data active = inhibition above about 30%); settings: yeast transport mutant growth, absorbance 615 nm, 18 h; stronger effect = higher value
[6] = H69AR cells + 2 uM doxorubicin, measured here: viability with 2 uM doxorubicin, stronger effect = lower value
[7] = H69AR cells, compound alone cytotoxicity

Structure (SMILES)	viability [1]	viability [2]	differential viability (reversal) ([3]; H69AR cells + 2 uM doxorubicin)	viability [3, 6] [%]	viability [3, 7] [%]	inhibition [4]	inhibition [5]
COCC(C)NC(=O)CCS(=O)(=O)c1nc(-c2ccc(OC)cc2)cc(C(F)(F)F)n1 (stereo not drawn)	8.82% (active)	23.7% (active)	-11.7% (inactive)	35.3	23.7	-7.87% (inactive)	-0.63% (inactive)
CCOC(=O)Cc1nnc(NC(=O)c2ncn[nH]2)s1	95.4% (inactive)	98.8% (inactive)	-2.02% (inactive)	101	98.8	-2.93% (inactive)	-1.27% (inactive)
Cc1ccc(NC(=O)c2ccco2)cc1NC(=O)CSc1nnc(-c2cccs2)n1C	112% (inactive)	99.8% (inactive)	23.4% (inactive)	76.4	99.8	-6.13% (inactive)	2.38% (inactive)
CS(=O)(=O)N(CC(=O)N1CCCCCC1)c1ccccc1	95.2% (inactive)	98.2% (inactive)	8.29% (inactive)	90	98.2	-5.79% (inactive)	1.9% (inactive)
CN1CCN(c2nc(-c3ccncc3)nc3ccccc23)CC1	78.3% (inactive)	78.3% (inactive)	49.5% (inactive)	28.8	78.3	-5.47% (inactive)	1.75% (inactive)
Cc1ccc(S(=O)(=O)N(C)CC(=O)NC2CCCC2)cc1	118% (inactive)	102% (inactive)	17.5% (inactive)	84.9	102	-2.63% (inactive)	0.95% (inactive)
Cc1ccc(C(=O)Nc2ccc3c(c2)OCO3)o1	83% (inactive)	69.6% (inactive)	-5.72% (inactive)	75.3	69.6	-2.6% (inactive)	-3.81% (inactive)
COc1ccccc1NS(=O)(=O)c1ccc(NC(=O)c2nc3ncccn3n2)cc1	94.7% (inactive)	96.3% (inactive)	11.2% (inactive)	85.1	96.3	-1.17% (inactive)	7.3% (inactive)
O=C1C=C(NCc2ccco2)C2(CCCCC2)O1	95.7% (inactive)	105% (inactive)	22.5% (inactive)	82.2	105	-1.95% (inactive)	5.08% (inactive)
COc1cccc(NC(=O)C2CCN(c3ncccn3)CC2)c1	90% (inactive)	94% (inactive)	-2.54% (inactive)	96.6	94	-6.4% (inactive)	-12.5% (inactive)
CC(=O)Nc1cccc(-c2nnc(-c3ccccc3)o2)c1	88.8% (inactive)	92.6% (inactive)	6.77% (inactive)	85.8	92.6	-5.58% (inactive)	-1.9% (inactive)
CC1(c2ccncc2)Nc2ccccc2-c2nc3ccccc3n21 (stereo not drawn)	92.4% (inactive)	99.2% (inactive)	-2.33% (inactive)	101	99.2	-1.45% (inactive)	-0.95% (inactive)
COC(=O)c1ccccc1NC(=O)c1noc2c1CC(C(C)(C)C)CC2 (stereo not drawn)	112% (inactive)	107% (inactive)	14.2% (inactive)	92.9	107	-1.17% (inactive)	0.63% (inactive)
CN(c1ccccc1)S(=O)(=O)c1cc(C(=O)N2CCN(c3ccccn3)CC2)ccc1Cl	45.3% (inactive)	88.5% (inactive)	10.1% (inactive)	78.4	88.5	0.39% (inactive)	2.22% (inactive)
CC(C)(C)OC(=O)N1CCCC1C(=O)N1CCCC1C(=O)N1CCCC1C(=O)O (stereo not drawn) (Boc-Pro-Pro-Pro-OH; configuration not given here)	101% (inactive)	97.9% (inactive)	3.05% (inactive)	94.8	97.9	-5.06% (inactive)	-0.95% (inactive)
Cc1ccc(-c2ccc(/C=N/n3cnnc3)o2)cc1Cl	87.2% (inactive)	101% (inactive)	4.54% (inactive)	96.3	101	-2.08% (inactive)	86.2% (active)
CSc1n[nH]c(NCc2ccccc2)n1	96.5% (inactive)	96.8% (inactive)	0.755% (inactive)	96.1	96.8	-5.13% (inactive)	1.43% (inactive)
COc1ccc(CN2C(=O)C(O)(CC(=O)c3c(C)n[nH]c3C)c3ccccc32)cc1OC (stereo not drawn)	105% (inactive)	95.4% (inactive)	3.36% (inactive)	92	95.4	-0.53% (inactive)	-4.44% (inactive)
COc1cc(NS(=O)(=O)c2cccc3nsnc23)c(C(=O)O)cc1OC	102% (inactive)	102% (inactive)	8.71% (inactive)	93.4	102	-1.43% (inactive)	-1.9% (inactive)
